Assays:
ENT1 [1] = biological target: T1, ENT1 (Homo sapiens, UniProt Q99808); experiment: Inhibition of ENT1-mediated [3H]-uridine uptake in HAP1 ENT2-KO cells; assay type: cell-based; details: 10 µM TKI; for % inhibition of ENT1 activity (mean ± SD): HAP1-ENT2 KO cells, [3H]-uridine uptake 5 min at 37 °C; for ENT1 inhibitor class / Effect on ENT1 activity (in words): HAP1 ENT2-KO cells
T1 sequence (Q99808 1-456): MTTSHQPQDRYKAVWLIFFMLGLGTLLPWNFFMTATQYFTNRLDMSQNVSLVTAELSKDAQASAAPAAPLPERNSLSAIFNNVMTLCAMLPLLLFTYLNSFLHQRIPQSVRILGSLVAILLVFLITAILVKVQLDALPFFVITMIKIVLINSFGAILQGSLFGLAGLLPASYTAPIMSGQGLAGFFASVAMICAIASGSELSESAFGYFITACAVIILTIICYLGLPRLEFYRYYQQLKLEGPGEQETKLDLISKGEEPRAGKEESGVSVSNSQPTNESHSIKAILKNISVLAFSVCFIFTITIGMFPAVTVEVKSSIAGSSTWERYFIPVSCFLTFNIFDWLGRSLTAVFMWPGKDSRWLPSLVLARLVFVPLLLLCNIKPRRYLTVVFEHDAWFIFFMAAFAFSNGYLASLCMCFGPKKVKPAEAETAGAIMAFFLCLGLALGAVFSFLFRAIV

[2] = Maximum plasma concentration of TKIs; assay type: in vivo; details: from Cmax and fu
ENT1 [3] = biological target: T1, ENT1; experiment: Prediction of in vivo ENT1 inhibition; details: predicted if Imax,u/IC50 ≥ 0.1
Summary of the method: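 Unbound peak plasma level (Imax,u) was obtained from literature Cmax and unbound fraction and divided by in vitro ENT1 IC50. Inhibition was predicted when the ratio was ≥ 0.1, following FDA drug-interaction guidance.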

[4] = plasma; ref 43-47 (Reference column, one per TKI); cited from earlier work
ENT1/ENT2 = experiment: Lorlatinib accumulation assay in HAP1 wild-type, ENT1-KO and ENT2-KO cells; assay type: cell-based, human; details: 10 µM lorlatinib, ENT1-KO, ENT2-KO cells
Summary of the method: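 HAP1 wild-type, ENT1-KO and ENT2-KO cells were grown in Iscove's modified Dulbecco's medium with 10% fetal calf serum and penicillin/streptomycin. Cells were exposed to 10 µM test compound for 5 min at 37 °C, without or with 0.1 µM (ENT1) or 100 µM (ENT1/ENT2) NBMPR. They were then washed twice in ice-cold PBS and lysed in distilled water. Lysates underwent acetonitrile extraction, and compound was quantified by LC–MS/MS (C18 column, ESI+).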

ENT2 = biological target: T2, ENT2 (Homo sapiens, UniProt Q14542); experiment: Prediction of in vivo ENT2 inhibition; details: Imax,u/IC50 greater than 0.1
T2 sequence (Q14542 1-456): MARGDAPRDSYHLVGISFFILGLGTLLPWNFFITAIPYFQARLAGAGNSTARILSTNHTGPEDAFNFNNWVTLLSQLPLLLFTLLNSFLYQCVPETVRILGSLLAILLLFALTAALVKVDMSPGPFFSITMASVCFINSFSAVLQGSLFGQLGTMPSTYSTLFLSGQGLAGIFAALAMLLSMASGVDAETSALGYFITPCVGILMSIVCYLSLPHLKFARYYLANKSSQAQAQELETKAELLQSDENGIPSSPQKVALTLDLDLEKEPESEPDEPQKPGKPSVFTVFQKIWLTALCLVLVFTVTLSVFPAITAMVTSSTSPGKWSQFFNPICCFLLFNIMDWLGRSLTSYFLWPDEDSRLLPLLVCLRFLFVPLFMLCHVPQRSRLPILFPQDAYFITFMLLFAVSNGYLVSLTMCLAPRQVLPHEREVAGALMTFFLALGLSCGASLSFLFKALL
Summary of the method: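 Imax,u from literature Cmax and unbound fraction was divided by ENT2 IC50, using the FDA guidance threshold of 0.1. […] Uptake was counted by scintillation, normalised to protein, and fitted to a four-parameter logistic curve; three independent assays.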

Row | SMILES | % inhibition of ENT1 activity (mean ± SD) (ENT1 [1]) | ENT1 inhibitor class (ENT1 [1]) | also measured
1 | CCN1CCN(Cc2ccc(Nc3ncc(F)c(-c4cc(F)c5nc(C)n(C(C)C)c5c4)n3)nc2)CC1 [Abemaciclib, abemaciclib] | 25.0 ± 7.9 % | weak (decreased ENT1 activity by less than 35% and can thus be considered as weak ENT1 inhibitors) | –
2 | CC#CC(=O)N1CCC[C@H]1c1nc(-c2ccc(C(=O)Nc3ccccn3)cc2)c2c(N)nccn12 [Acalabrutinib, acalabrutinib] | 42.6 ± 10.4 % | moderate (inhibit ENT1 activity by more than 35% but less than 60%) | –
3 | CN(C)C/C=C/C(=O)Nc1cc2c(Nc3ccc(F)c(Cl)c3)ncnc2cc1O[C@H]1CCOC1 [Afatinib, afatinib] | 54.5 ± 2.4 % | moderate (inhibit ENT1 activity by more than 35% but less than 60%) | –
4 | CCc1cc2c(cc1N1CCC(N3CCOCC3)CC1)C(C)(C)c1[nH]c3cc(C#N)ccc3c1C2=O [Alectinib, alectinib] | 54.0 ± 4.9 % | moderate (inhibit ENT1 activity by more than 35% but less than 60%) | –
5 | COc1cc(N2CCC(N3CCN(C)CC3)CC2)ccc1Nc1ncc(Cl)c(Nc2ccccc2P(C)(C)=O)n1 [Brigatinib, brigatinib] | 52.5 ± 11.1 % | moderate (inhibit ENT1 activity by more than 35% but less than 60%) | –
6 | COc1cc2nccc(Oc3ccc(NC(=O)C4(C(=O)Nc5ccc(F)cc5)CC4)cc3)c2cc1OC [Cabozantinib, cabozantinib] | 48.8 ± 2.5 % | moderate (inhibit ENT1 activity by more than 35% but less than 60%) | –
7 | Cc1cc(Nc2ncc(Cl)c(Nc3ccccc3S(=O)(=O)C(C)C)n2)c(OC(C)C)cc1C1CCNCC1 [Ceritinib, ceritinib] | 26.3 ± 1.7 % | weak (decreased ENT1 activity by less than 35% and can thus be considered as weak ENT1 inhibitors) | Effect on ENT1 activity (in words) (ENT1 [1]): only modestly decrease ENT1 activity
8 | C[C@@H](Oc1cc(-c2cnn(C3CCNCC3)c2)cnc1N)c1c(Cl)ccc(F)c1Cl [Crizotinib, crizotinib] | 34.7 ± 2.7 % | weak (decreased ENT1 activity by less than 35% and can thus be considered as weak ENT1 inhibitors) | Effect on ENT1 activity (in words) (ENT1 [1]): only modestly decrease ENT1 activity
9 | COc1cc2ncnc(Nc3ccc(F)c(Cl)c3)c2cc1NC(=O)/C=C/CN1CCCCC1 [Dacomitinib, dacomitinib] | 43.9 ± 2.3 % | moderate (inhibit ENT1 activity by more than 35% but less than 60%) | –
10 | CN1CCN(c2ccc(C(=O)Nc3n[nH]c4ccc(Cc5cc(F)cc(F)c5)cc34)c(NC3CCOCC3)c2)CC1 [Entrectinib, entrectinib] | 22.9 ± 5.2 % | – | –
11 | C=CC(=O)N1CCC[C@@H](n2nc(-c3ccc(Oc4ccccc4)cc3)c3c(N)ncnc32)C1 [Ibrutinib, ibrutinib] | 72.7 ± 1.1 % | potent (inhibit ENT1 by more than 60%) | Imax,u (maximum unbound plasma concentration) [2]: 9.56 nM; Predicted in vivo inhibition (ENT1 [3]): No
12 | N#CCC1(n2cc(-c3ncnc4[nH]ccc34)cn2)CN(C2CCN(C(=O)c3ccnc(C(F)(F)F)c3F)CC2)C1 [Itacitinib, itacitinib] | 21.9 ± 13.3 % | weak (decreased ENT1 activity by less than 35% and can thus be considered as weak ENT1 inhibitors) | –
13 | COc1cc2nccc(Oc3ccc(NC(=O)NC4CC4)c(Cl)c3)c2cc1C(N)=O [Lenvatinib, lenvatinib] | 63.1 ± 5.9 % | potent (inhibit ENT1 by more than 60%) | fu (unbound fraction) [4]: 0.016; Predicted in vivo inhibition (ENT1 [3]): No
14 | C[C@H]1Oc2cc(cnc2N)-c2c(nn(C)c2C#N)CN(C)C(=O)c2ccc(F)cc21 [Lorlatinib, (10R)-7-amino-12-fluoro-2,10,16-trimethyl-15-oxo-10,15,16,17-tetrahydro-2H-8,4-(metheno)pyrazolo[4,3-h][2,5,11]-benzoxadiazacyclotetradecine-3-carbonitrile] | 86.6 ± 6.4 % | potent (inhibit ENT1 by more than 60%) | Cellular accumulation of lorlatinib (ENT1/ENT2; 5 min at 37 °C, without or with 0.1 or 100 µM NBMPR): similarly accumulate in HAP1 wild-type, ENT1-KO, and ENT2-KO cells; Substrate for ENT1/ENT2 (ENT1/ENT2; ± NBMPR): not a substrate for either ENT1 or ENT2; Predicted in vivo inhibition (in words) (ENT2): should also be clinically relevant; Imax,u (maximum unbound plasma concentration) [2]: 485 nM; Predicted in vivo inhibition (ENT1 [3]): Yes
15 | CCOc1cc2ncc(C#N)c(Nc3ccc(OCc4ccccn4)c(Cl)c3)c2cc1NC(=O)/C=C/CN(C)C [Neratinib, neratinib] | 61.0 ± 8.5 % | potent (inhibit ENT1 by more than 60%) | fu (unbound fraction) [4]: 0.01; Imax,u (maximum unbound plasma concentration) [2]: 1.46 nM; Predicted in vivo inhibition (ENT1 [3]): No
16 | COC(=O)c1ccc2c(c1)NC(=O)/C2=C(\Nc1ccc(N(C)C(=O)CN2CCN(C)CC2)cc1)c1ccccc1 [Nintedanib, nintedanib] | 46.9 ± 9.6 % | – | –
17 | C=CC(=O)Nc1cc(Nc2nccc(-c3cn(C)c4ccccc34)n2)c(OC)cc1N(C)CCN(C)C [Osimertinib, osimertinib] | 32.3 ± 11.3 % | weak (decreased ENT1 activity by less than 35% and can thus be considered as weak ENT1 inhibitors) | –
18 | C1=C/COCc2cc(ccc2OCCN2CCCC2)Nc2nccc(n2)-c2cccc(c2)COC/1 [Pacritinib, 11-(2-pyrrolidin-1-yl-ethoxy)-14,19-dioxa-5,7,26-triaza-tetracyclo[19.3.1.1(2,6).1(8,12)]heptacosa-1(25),2(26),3,5,8,10,12(27),16,21,23-decaene] | 61.6 ± 8.1 % | potent (inhibit ENT1 by more than 60%) | fu (unbound fraction) [4]: 0.011; Imax,u (maximum unbound plasma concentration) [2]: 247.5 nM; Predicted in vivo inhibition (ENT1 [3]): No
19 | CNC(=O)c1cc(Oc2ccc(NC(=O)Nc3ccc(Cl)c(C(F)(F)F)c3)c(F)c2)ccn1 [Regorafenib, regorafenib] | 21.4 ± 2.7 % | – | –
20 | CN(C)C(=O)c1cc2cnc(Nc3ccc(N4CCNCC4)cn3)nc2n1C1CCCC1 [Ribociclib, ribociclib] | 17.8 ± 10.2% | – | Effect on ENT1 activity (in words) (ENT1 [1]): failed to significantly alter ENT1 activity
21 | C[C@@H]1CCN(C(=O)CC#N)C[C@@H]1N(C)c1ncnc2[nH]ccc12 [Tofacitinib, tofacitinib] | 4.8 ± 8.3% | – | Effect on ENT1 activity (in words) (ENT1 [1]): failed to significantly alter ENT1 activity
22 | CCCS(=O)(=O)Nc1ccc(F)c(C(=O)c2c[nH]c3ncc(-c4ccc(Cl)cc4)cc23)c1F [Vemurafenib, vemurafenib] | 27.3 ± 10.9 % | weak (decreased ENT1 activity by less than 35% and can thus be considered as weak ENT1 inhibitors) | –
